Screens: PubChem BioAssay, Broad Institute
FGF22 binding – FGF22 (human) thermal shift binding; recombinant FGF22 thermal shift, SYPRO orange fluorescence; percent of sucrose octasulfate shift, DMSO zero; AID 651658; 340,000 compounds, 1.5% hits; activity (Tm shift, normalised), % at 9.99 µM; Q9HCT0;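 active means mean Tm shift, scaled 0 neutral to 100 positive control, at about 1.3% or above, every replicate too, limit read from the data; inconclusive means no clear call, values can overlap the other calls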
Target sequence (Q9HCT0 whole entry, looked up): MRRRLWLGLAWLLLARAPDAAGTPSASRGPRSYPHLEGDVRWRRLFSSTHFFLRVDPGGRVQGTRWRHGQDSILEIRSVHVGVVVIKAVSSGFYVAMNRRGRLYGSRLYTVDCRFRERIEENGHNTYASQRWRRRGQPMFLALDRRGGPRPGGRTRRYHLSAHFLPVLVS
C2C12 statin – suppressors of simvastatin-induced myotoxicity in C2C12 myotubes; rescue of ATP level, % at 7.49 µM; 330,000 compounds, 0.78% hits; AID 602340; ATP luminescence, 48 h; scaled: DMSO 0, geranylgeraniol control 100;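 active means mean ATP rescue above about 67%, or every replicate alone reaching that limit, limit read from the data, passing the limit was not always enough; inconclusive means no clear call, values can overlap the other calls; inactive means mean under the limit and some replicate under it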;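 further: myotubes were challenged with 10 µM simvastatin during compound exposure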
PglD DTNB – blocks C. jejuni PglD acetyltransferase activity. purified PglD enzyme, DTNB colorimetric CoA detection. inhibition, % at 12.5 µM. 360,000 compounds, 0.098% hits. AID 602405; in the data active means inhibition above about 16%, passing the limit was not always enough; inconclusive means no clear call, values can overlap the other calls
DENV2 CPE rescue – inhibitors of DENV2 cytopathic effect; DENV2-infected cells, cytopathic effect rescue, plate reader; 350,000 compounds, 1.7% hits; CPE inhibition, % at 9.99 µM; in the data active means CPE inhibition above about 20%, passing the limit was not always enough; inconclusive means no clear call, values can overlap the other calls; tested in BHK-21 cells;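 further: 0% = median of neutral control wells and 100% = median of positive control wells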
E-selectin induc – induces E-selectin expression in human endothelial cells; P16581; HUVEC E-selectin immunofluorescence imaging; normalized: neutral wells 0, TNF-alpha wells 100; activation, % at 7.58 µM; 260,000 compounds, 0.37% hits;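 active means mean E-selectin-positive cell signal at least 10% of the positive control, reached in at least 60% of replicates, without over 20% cell loss; inconclusive means no rule given, readout overlaps actives, possibly toxicity-flagged; inactive means the rest, including those meeting only one limit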
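Test system: HUVEC; input: 3,000 HUVEC/well; measured by: immunofluorescence imaging; read-out: % PE-positive cells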
XiGFP reactiv – activators of X-chromosome reactivation in mouse fibroblasts. activation, % at 7.58 µM. 360,000 compounds, 0.055% hits. AID 743238. XiGFP mouse fibroblasts, % GFP-positive cells imaging, 3 d; cells co-treated with 5-aza-dC sensitizer; scaled so ellipticine positive control = 100%;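 active means mean normalized replicate activation at least 10% and every replicate at or above 10%; inconclusive means only one of the two criteria met; inactive means mean below 10% and not all replicates reach 10%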;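 further: 0% = median of on-plate neutral control wells and 100% = ellipticine 6 µM median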
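material = 68-5-11 XiGFP fibroblast line | medium = DMEM plus 5-aza-dC sensitizer | schedule = 3 days compound exposure | benchmarks = positive control ellipticine, 6 µM final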
Starred values were filed as active, the others as inactive. Most compounds without a hit are left out; they make up all but 3.3% or so of the library.

C=CCN=C1SC(C)C(=O)N1S(=O)(=O)c1ccccc1 (stereo not given) was read as C2C12 statin 109* and PglD DTNB -4.
For C[C@H](CO)N1C[C@H](C)[C@@H](CN(C)S(=O)(=O)c2ccc(Cl)cc2)Oc2c(NC(=O)NC3CCCCC3)cccc2C1=O the results were FGF22 binding 0, C2C12 statin 31, PglD DTNB 2, DENV2 CPE rescue 21*, E-selectin induc 0 and XiGFP reactiv 0.
Screening Cc1ccc(S(=O)(=O)O)c(C)c1N1CCCC1=O returned C2C12 statin 0 and PglD DTNB -1.
COc1ccc(C[C@@H]2CCc3cnnn3COC[C@H](C(C)C)NC2=O)cc1 was read as FGF22 binding 0, DENV2 CPE rescue 0, E-selectin induc 0 and XiGFP reactiv 0.
Screening CCc1c(C)[nH]c(C(=O)OCc2ccccc2)c1C returned FGF22 binding 43*, PglD DTNB 2, DENV2 CPE rescue 16 and XiGFP reactiv 0.
`COc1ccccc1NC(=O)N1C[C@H](O)COC[C@@H]2O[C@H](CC(=O)NCCc3ccncc3)CC[C@H]21` gave FGF22 binding 0, C2C12 statin 7, PglD DTNB -2, DENV2 CPE rescue 2, E-selectin induc 0 and XiGFP reactiv 0.
Cc1ccc(NCC(=O)N2CCN(S(=O)(=O)c3ccccc3)CC2)cc1F was read as FGF22 binding 0, C2C12 statin 6, PglD DTNB 10, DENV2 CPE rescue -5, E-selectin induc 32* and XiGFP reactiv 0.
CO[C@H]1CN(C)C(=O)c2ccc(NC(C)=O)cc2OC[C@@H](C)N(C(=O)c2ccc(F)cc2)C[C@@H]1C was read as FGF22 binding 0, C2C12 statin 0, PglD DTNB 1, DENV2 CPE rescue 8, E-selectin induc 0 and XiGFP reactiv 0.
For COc1ccccc1CN1CC[C@@H]2[C@H]1c1cc(C3=CCCCC3)ccc1N[C@@H]2CO the results were FGF22 binding 0, C2C12 statin -5, PglD DTNB -6, DENV2 CPE rescue -31, E-selectin induc 0 and XiGFP reactiv 0.
Screening CC1CCN(C(=O)CSc2nnc(CNC(=O)COc3ccc(Cl)cc3)o2)CC1 returned C2C12 statin 96* and PglD DTNB -1.
O=C(O)c1cccc(-c2csc(C(O)c3ccc(F)c(F)c3)n2)c1 (stereo not given) was read as FGF22 binding 0, C2C12 statin 2, PglD DTNB 8, DENV2 CPE rescue 41*, E-selectin induc 0 and XiGFP reactiv 0.
`O=C(NC1CCCCC1)[C@@H]1[C@@H](CO)[C@@H]2Cn3c(cccc3=O)[C@H]1N2Cc1cccnc1` gave FGF22 binding 1, C2C12 statin -2, PglD DTNB 0, DENV2 CPE rescue 136*, E-selectin induc 0 and XiGFP reactiv 0.
Screening COc1ccc2c3c([nH]c2c1)[C@H](CO)N(C(=O)Nc1cccc(F)c1)CC31CCN(CC2CC2)CC1 returned FGF22 binding 0, DENV2 CPE rescue -2, E-selectin induc 0 and XiGFP reactiv 0.
For CNC(=O)C[C@@H]1CC[C@H]2[C@H](COc3ccc(NC(=O)NC(C)C)cc3C(=O)N2C)O1 the results were FGF22 binding 0, C2C12 statin -3, PglD DTNB 0, DENV2 CPE rescue 6, E-selectin induc 1 and XiGFP reactiv 0.
For NC(=S)N=Nc1c(O)n(CCCl)c2ccc(Cl)cc12 the results were FGF22 binding 44*, C2C12 statin 1, PglD DTNB 3, DENV2 CPE rescue 0, E-selectin induc 0 and XiGFP reactiv 0.
Screening O=C(CSc1nc2c(oc3ccccc32)c(=O)n1CC1CCCO1)NCc1ccc(F)cc1 (stereo not given) returned FGF22 binding 0, C2C12 statin -21, PglD DTNB -1, DENV2 CPE rescue -2, E-selectin induc 0 and XiGFP reactiv 0.
CC(C)NC(=O)Nc1ccc2c(c1)C(=O)N([C@H](C)CO)C[C@H](C)[C@H](CN(C)CC1CC1)OCCCC[C@@H](C)O2 was read as FGF22 binding 0, C2C12 statin 25, PglD DTNB 21, DENV2 CPE rescue 107*, E-selectin induc 2 and XiGFP reactiv 0.
`CO[C@H]1CN(C)C(=O)c2ccc(NC(=O)NC(C)C)cc2OC[C@@H](C)N(S(C)(=O)=O)C[C@@H]1C` gave FGF22 binding 0, DENV2 CPE rescue 43*, E-selectin induc 0 and XiGFP reactiv 0.
C[C@@H]1CCCCO[C@H](CN(C)C(=O)CCCN(C)C)[C@@H](C)CN([C@@H](C)CO)C(=O)c2cc(NC(=O)Nc3ccc4c(c3)OCO4)ccc2O1 was read as FGF22 binding 0, PglD DTNB -1, DENV2 CPE rescue 47*, E-selectin induc 0 and XiGFP reactiv 0.
`CNC(=O)C[C@H]1CC[C@H]2[C@@H](COc3ccc(NC(=O)c4ccc(OC)cc4)cc3C(=O)N2C)O1` gave FGF22 binding 0, C2C12 statin 0, PglD DTNB 0, DENV2 CPE rescue 2, E-selectin induc 0 and XiGFP reactiv 0.
Screening COCC(=O)Nc1ccc2c(c1)C(=O)N(C)C[C@H](OC)[C@@H](C)CN(C(=O)c1ccccn1)[C@@H](C)CO2 returned FGF22 binding 0, C2C12 statin -5, PglD DTNB 1, DENV2 CPE rescue 16, E-selectin induc 0 and XiGFP reactiv 0.
Screening COc1cccc(NC(=O)C(c2ccccc2)N2CCCC2)c1 (stereo not given) returned FGF22 binding 43*, DENV2 CPE rescue 5 and XiGFP reactiv 0.
`CCCNC(=O)N(C)C[C@@H]1Oc2cc(C#C[C@H](C)O)ccc2S(=O)(=O)N([C@H](C)CO)C[C@H]1C` gave FGF22 binding 0, C2C12 statin -4, PglD DTNB 4, DENV2 CPE rescue 1, E-selectin induc -2 and XiGFP reactiv 0.
For C[C@@H]1CN([C@H](C)CO)C(=O)c2cc(NC(=O)Cn3cnnn3)ccc2O[C@@H]1CN(C)C(=O)Nc1ccc(F)cc1 the results were FGF22 binding 0, C2C12 statin 12, PglD DTNB 2, DENV2 CPE rescue 2, E-selectin induc 0 and XiGFP reactiv 0.
`Cc1ccc(S(=O)(=O)N2CC[C@@H]3[C@@H](CO)N(C)c4ccc(-c5ccccc5F)cc4[C@@H]32)cc1` gave FGF22 binding 0, C2C12 statin 16, PglD DTNB -2, DENV2 CPE rescue 7, E-selectin induc 0 and XiGFP reactiv 0.
